Data: ChEMBL document CHEMBL1138360, “Hypoxia-selective 3-alkyl 1,2,4-benzotriazine 1,4-dioxides: the influence of hydrogen bond donors on extravascular transport and antitumor activity” (J Med Chem, 2007)

Legend:
[1] = Solubility in culture medium in presence of 5% fetal calf serum; type: physicochemical; conditions: culture medium with 5% fetal calf serum
Procedure, shortened: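 Solubility determined at 22 °C in culture medium containing 5% fetal calf serum.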

[2] = system: HT-29; experiment: Cytotoxicity against HT29 cells under hypoxic condition after 4 hrs; type: functional, cell-based; conditions: Homo sapiens, HT-29, 4 h
Procedure, shortened: (§1)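 HT29 or SiHa cells exposed to drug for 4 h in 96-well plates under anoxia (H2/Pd anaerobic chamber). IC50 determined.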

[3] = system: HT-29; experiment: Ratio of IC50 for HT29 cells in aerobic condition to IC50 for HT29 cells in hypoxic condition after 4 hrs; type: functional, Homo sapiens
Procedure, shortened: (§2)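 Aerobic and anoxic (H2/Pd chamber) IC50s measured in the same experiment after 4 h exposure, HT29 or SiHa cells. Ratio computed as aerobic IC50/anoxic IC50.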

[4] = system: SiHa; experiment: Cytotoxicity against SiHa cells under hypoxic condition after 4 hrs; type: functional, cell-based; conditions: Homo sapiens; procedure, shortened: as §1
[5] = system: SiHa; experiment: Ratio of IC50 for SiHa cells in aerobic condition to IC50 for SiHa cells in hypoxic condition after 4 hrs; type: functional, Homo sapiens; procedure, shortened: as §2
[6] = system: HT-29; experiment: Drug penetration in anoxic HT29 cells assessed as penetration half distance; type: ADME, cell-based; conditions: human
[7] = system: HT-29; experiment: Cell viability in anoxic HT29 cells assessed as drug level providing 10% surviving fraction by clonogenic assay; type: cell-based; conditions: human
[8] = system: HT-29; experiment: Diffusion coefficient, D in aerobic HT29 multicellular layers; type: ADME, cell-based; conditions: human
Procedure, shortened: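 Drug flux measured through HT29 multicellular layers on Teflon support membranes under 95% O2 at 37 °C, 50 µM initial donor concentration. Donor and receiver levels fitted with a diffusion model. Layer thickness estimated from flux of internal standard urea.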

[9] = Toxicity in ip dosed CD1 mouse; type: organism-based; conditions: in vivo
Procedure, shortened: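 Single i.p. doses given to homozygous nude CD-1 Foxn1nu mice, with the vehicle formulated per compound. Doses escalated in 1.33-fold increments. MTD was defined as the highest dose causing no mortality, no body weight loss >15% and no other severe morbidity in any of six mice.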

[10] = Cmax in CD1 mouse plasma at 421 umol/kg, ip; type: ADME, organism-based; parameters: dose 421 umol/kg, route intraperitoneal
Procedure, shortened: (§3)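 Single i.p. dose to homozygous nude CD-1 Foxn1nu mice, at 75 or 100% of MTD (MTD set by 1.33-fold dose steps; highest dose without death, >15% weight loss or severe morbidity in any of six mice). Total drug measured in plasma by HPLC. AUC, Cmax and terminal t½ derived noncompartmentally. Measured levels taken as free drug.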

[11] = Terminal half life in CD1 mouse plasma at 421 umol/kg, ip; type: ADME, organism-based; procedure, shortened: as §3
[12] = AUC (0 to infinity) in CD1 mouse plasma at 421 umol/kg, ip; type: ADME, organism-based; parameters: dose 421 umol/kg, time infinity, route intraperitoneal; procedure, shortened: as §3
[13] = system: HT-29; experiment: Antitumor activity against HT29 tumor inoculated in CD1 nude mouse at 421 umol/kg, ip relative to control; type: functional, Homo sapiens
[14] = system: HT-29; experiment: Antitumor activity against HT29 tumor inoculated in CD1 nude mouse at 421 umol/kg, ip administered 5 mins after gamma irradiation by excision assay relative to radiation alone; type: functional, Homo sapiens
Procedure, shortened: (§4)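 HT29 xenografts in nude CD-1 mice received 20 Gy γ radiation, then a single i.p. drug dose 5 min later, at 100% or 75% of MTD. Tumors excised 18 h afterwards, dissociated to single cells and plated for clonogens/g tumor. Hypoxic cell kill = log(clonogens/g, radiation only) − log(clonogens/g, radiation + drug).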

[15] = Cmax in CD1 mouse plasma at 562 umol/kg, ip; type: ADME, organism-based; parameters: dose 562 umol/kg, route intraperitoneal; procedure, shortened: as §3
[16] = AUC (0 to infinity) in CD1 mouse plasma at 562 umol/kg, ip; type: ADME, organism-based; parameters: dose 562 umol/kg, time infinity, route intraperitoneal; procedure, shortened: as §3
[17] = system: HT-29; experiment: Antitumor activity against HT29 tumor inoculated in CD1 nude mouse at 562 umol/kg, ip administered 5 mins after gamma irradiation by excision assay relative to radiation alone; type: functional, Homo sapiens; procedure, shortened: as §4

solubility [1] [mM]	Penetration half distance [6] [µm]	Structure (SMILES)	IC50 [2] [nM]	Ratio IC50 [3]	IC50 [4] [nM]	Ratio IC50 [5]	Activity [7] [µM·h]	further results
–	34	[O-][n+]1nc(CCN2CCOCC2)[n+]([O-])c2ccccc21	3800	107	2200	225	10	–
–	34	Cc1ccc2c(c1)[n+]([O-])c(CCO)n[n+]2[O-]	4300	82	1200	208	22.2	–
–	34	CCc1n[n+]([O-])c2ccc(OCCCO)cc2[n+]1[O-]	17000	54	8600	105	108.9	–
34	–	Cl.[O-][n+]1nc(CCO)[n+]([O-])c2ccccc21	–	–	–	–	–	–
17	–	CCc1n[n+]([O-])c2cc(OCCCO)ccc2[n+]1[O-].Cl	–	–	–	–	–	–
> 46	–	Cl.[O-][n+]1nc(CCCN2CCOCC2)[n+]([O-])c2ccccc21	–	–	–	–	–	–
–	34	CCc1n[n+]([O-])c2cc(OCCCO)ccc2[n+]1[O-]	6900	146	2700	161	31.6	–
7	–	Cc1ccc2c(c1)[n+]([O-])c(CCO)n[n+]2[O-].Cl	–	–	–	–	–	–
43	–	Cl.[O-][n+]1nc(CCCN2CCCCC2)[n+]([O-])c2ccccc21	–	–	–	–	–	–
3	–	COCCc1n[n+]([O-])c2ccc(C)cc2[n+]1[O-].Cl	–	–	–	–	–	–
–	34	[O-][n+]1nc(CCO)[n+]([O-])c2ccccc21	3700	153	1700	526	18.1	D [8]: 4.41 10^-7cm2/sec
–	34	[O-][n+]1nc(CCCN2CCCCC2)[n+]([O-])c2ccccc21	1000	36	600	55	1.5	D [8]: 6.5 10^-7cm2/sec
51	–	CN(C)CCCc1n[n+]([O-])c2ccccc2[n+]1[O-].Cl	–	–	–	–	–	–

Further lines, the compound ahead of its results:

Structure (SMILES)	solubility [1] [mM]	Penetration half distance [6] [µm]	IC50 [2] [nM]	Ratio IC50 [3]	IC50 [4] [nM]	Ratio IC50 [5]	Activity [7] [µM·h]	further results
CCc1n[n+]([O-])c2cc(OCCCN3CCOCC3)ccc2[n+]1[O-].Cl	> 48	–	–	–	–	–	–	–
COCCc1n[n+]([O-])c2ccccc2[n+]1[O-]	–	34	3500	49	1600	61	21.3	D [8]: 20.89 10^-7cm2/sec; MTD [9]: 421 µmol/kg; Cmax [10]: 176 µM; half-life [11]: 18 min; AUC(0-inf) [12]: 113 µM·h; Activity [13]: 0.3%; Activity [14]: 0.8%
CCc1n[n+]([O-])c2ccc(OCCCN3CCOCC3)cc2[n+]1[O-].Cl	> 47	–	–	–	–	–	–	–
CCc1n[n+]([O-])c2cc(OCCOC)ccc2[n+]1[O-].Cl	2	–	–	–	–	–	–	–
CCc1n[n+]([O-])c2ccc(OC)cc2[n+]1[O-]	–	34	16800	73	6800	175	69.9	MTD [9]: 750 µmol/kg; Cmax [15]: 71.5 µM; AUC(0-inf) [16]: 138 µM·h; Activity [17]: 0.76%
[O-][n+]1nc(-c2ccccc2)[n+]([O-])c2ccccc21	–	34	4400	2	2200	1	–	–
CCc1n[n+]([O-])c2cc(OCCN(C)C)ccc2[n+]1[O-].Cl	> 51	–	–	–	–	–	–	–
CCc1n[n+]([O-])c2cc(OCCN(C)C)ccc2[n+]1[O-]	–	34	700	105	500	128	1.8	–
CCc1n[n+]([O-])c2ccc(OCCN(C)C)cc2[n+]1[O-]	–	34	1300	307	800	374	5.1	MTD [9]: 562 µmol/kg; Cmax [10]: 55.5 µM; half-life [11]: 32.2 min; AUC(0-inf) [12]: 55.7 µM·h; Activity [13]: 0.23%; Activity [14]: 0.88%
CCc1n[n+]([O-])c2ccccc2[n+]1[O-].Cl	15	–	–	–	–	–	–	–
CCc1n[n+]([O-])c2ccc(OCCN3CCCCC3)cc2[n+]1[O-].Cl	> 48	–	–	–	–	–	–	–
